High-throughput results deposited in PubChem BioAssay by several laboratories.
Sampled rows, rich in hits. Any-hit rate of the full collection: about 4.2%.
UPR CHOP act = apoptotic UPR (CHOP) activation | CHO-CHOP luciferase reporter, luminescence; percent of tunicamycin response over DMSO baseline | activation, % at 10 µM | hit rate 0.34% among 330,000 | AID 449763;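 active means at 10 µM dose, activation of 40% or more, normalized to positive control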;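 further: 100% = tunicamycin at 10 µg/mL and 0% = DMSO alone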
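Evaluation: % reporter activation, DMSO baseline versus tunicamycin full activation; System: CHO-CHOP luciferase reporter cell line; Input: 500 cells/well; Incubation: 6 h compound treatment, 37 °C; Measured by: Steady-Glo luciferase luminescence; Dosing: one dose, 10 µM in 0.5% DMSO; Buffer or medium: F12 medium, 10% FBS; Benchmarks: positive tunicamycin 10 µg/mL, negative DMSO alone.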
TMEM16A act = activators or potentiators of mouse TMEM16A chloride channel. Q8BHY3. HEK293 TMEM16A/YFP-H148Q/I152L, iodide quench fluorescence; active compounds read low. B-score at 10 µM. hit rate 0.3% among 340,000;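 active means fluorescence-ratio B-score plate-corrected deviation score at least 3 library SD below zero, with starting fluorescence score within 5 deviations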;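 further: channel opened by trigger with iodide after compound preincubation; score built on the fluorescence ratio of max minus min over baseline; more negative score means more quench and so TMEM16A activation or potentiation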
Target sequence (Q8BHY3 whole entry, looked up): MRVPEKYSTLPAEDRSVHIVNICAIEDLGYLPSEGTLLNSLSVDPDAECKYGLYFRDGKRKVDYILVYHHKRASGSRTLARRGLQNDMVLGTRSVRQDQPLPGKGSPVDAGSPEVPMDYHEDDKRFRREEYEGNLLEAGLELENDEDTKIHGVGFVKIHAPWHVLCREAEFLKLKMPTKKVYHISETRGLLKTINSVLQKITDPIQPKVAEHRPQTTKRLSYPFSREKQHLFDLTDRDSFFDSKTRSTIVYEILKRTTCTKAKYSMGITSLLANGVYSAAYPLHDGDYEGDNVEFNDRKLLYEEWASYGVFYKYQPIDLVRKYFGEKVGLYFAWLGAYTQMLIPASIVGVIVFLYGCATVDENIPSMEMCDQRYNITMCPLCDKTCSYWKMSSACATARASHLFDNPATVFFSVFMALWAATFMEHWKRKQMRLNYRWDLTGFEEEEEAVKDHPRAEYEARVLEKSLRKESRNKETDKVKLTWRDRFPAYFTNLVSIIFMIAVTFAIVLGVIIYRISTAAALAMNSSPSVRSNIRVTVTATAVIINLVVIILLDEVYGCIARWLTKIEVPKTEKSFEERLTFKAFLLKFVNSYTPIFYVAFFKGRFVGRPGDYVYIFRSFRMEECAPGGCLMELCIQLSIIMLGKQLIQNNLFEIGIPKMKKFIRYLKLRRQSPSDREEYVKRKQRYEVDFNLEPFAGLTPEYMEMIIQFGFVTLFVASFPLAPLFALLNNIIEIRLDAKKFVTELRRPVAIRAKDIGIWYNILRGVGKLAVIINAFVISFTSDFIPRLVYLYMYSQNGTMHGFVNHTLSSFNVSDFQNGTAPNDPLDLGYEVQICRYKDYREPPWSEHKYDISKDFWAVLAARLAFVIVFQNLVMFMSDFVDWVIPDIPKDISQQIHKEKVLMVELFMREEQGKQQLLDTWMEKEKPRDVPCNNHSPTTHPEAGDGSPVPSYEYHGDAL
XBP1 UPR activ = activators of adaptive arm of unfolded protein response (XBP1); CHO-XBP1 luciferase reporter, IRE1-XBP1 UPR activation, luminescence; percent of tunicamycin response, DMSO as zero; activation, % at 20 µM; hit rate 0.33% among 330,000; AID 463104;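 active means versus positive control, 20 µM dose yields 30% or more activation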;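 further: 100% = tunicamycin at 10 µg/mL and 0% = DMSO only wells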
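incubation = overnight seeding at 37 °C, 6 h compound treatment at 37 °C | assay system = CHO-XBP1 cells stably carrying IRE1-XBP1-driven luciferase reporter | input = 1000 cells per well | detection = luciferase luminescence | dosing = single point, 20 µM final compound, 1% DMSO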
TMEM16A inh = inhibitors of mouse TMEM16A calcium-activated chloride channel. Q8BHY3. HEK293 TMEM16A/YFP iodide influx fluorescence, ionomycin. normalized B-score (activity score, 25-100; higher = stronger inhibition) at 10 µM. hit rate 1.2% among 310,000. AID 588511;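 active means ratio plate-corrected score three or more library SD toward inhibition, starting fluorescence score within five deviations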;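 further: score derived from kinetic fluorescence span divided by baseline fluorescence per well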
Lipid droplet = modulators of hepatic lipid droplet formation. AML12 mouse hepatocytes, oleate lipid droplets, BODIPY imaging. inhibition, % at 6.5 µM. hit rate 0.4% among 240,000. AID 1656;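 active means lipid droplet intensity inhibited by at least 50%, with more than 500 cells counted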
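Material – mouse AML12 hepatocyte cell line, fixed after treatment · Compound dosing – one dose, 6.5 µM compound · Times – compound with oleate, overnight · Measured by – Image-based BODIPY and DAPI two-channel analysis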
CHOP inhibitor = inhibitors of CHOP induction in ER stress response; AID 2732; CHO-K1 CHOP-promoter luciferase, tunicamycin-induced, 15-18 h; hit rate 3.8% among 220,000; inhibition, % at 10 µM;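 active means compounds that reduced the stress-induced luciferase reporter signal by more than about 70% of percent inhibition, limit read from the data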;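 further: 0% = tunicamycin plus vehicle and 100% = wells without tunicamycin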
* marks the source's active call; other numbers are inactive results.

Results for Cc1cc2c(cc1C)NC(=O)CC(C(F)(F)C(F)(F)C(F)(F)F)=N2 ?
UPR CHOP act: 1; TMEM16A act: inactive; XBP1 UPR activ: 0; TMEM16A inh: inactive; Lipid droplet: 7; CHOP inhibitor: 73*

How did O/N=C/c1cc(Br)ccc1OCc1ccc(F)cc1 do in these assays?
UPR CHOP act: 3; TMEM16A act: inactive; XBP1 UPR activ: -1; TMEM16A inh: inactive

Results for O=C(CNc1ccccc1)N/N=C/c1cc([N+](=O)[O-])ccc1N1CCCC1 ?
UPR CHOP act: -3; TMEM16A act: inactive; XBP1 UPR activ: -4; TMEM16A inh: inactive; CHOP inhibitor: 73*

What do the screens show for `CCc1ccc(-c2nc(NC(=O)c3ccc(OCC(=O)Nc4ccc(F)cc4)c(OC)c3)sc2C)cc1`?
UPR CHOP act: 0; TMEM16A act: inactive; XBP1 UPR activ: -4; TMEM16A inh: inactive; Lipid droplet: -1; CHOP inhibitor: 27

What do the screens show for `CC(C)(C)NC(=O)CN1CCC(O)(c2ccc3c(c2)OCO3)CC1`?
UPR CHOP act: -2; TMEM16A act: -13*; XBP1 UPR activ: -2; TMEM16A inh: inactive; Lipid droplet: 21; CHOP inhibitor: 4

Results for O=S(OCCN1CCCC1)C(c1ccccc1)c1ccccc1 (centres undefined) ?
TMEM16A act: inactive

How did Cc1noc(C)c1COc1cccc(C(=O)OC(C)C#N)c1 (centres undefined) do in these assays?
UPR CHOP act: 0; TMEM16A act: inactive; XBP1 UPR activ: -2; TMEM16A inh: inactive; Lipid droplet: -15; CHOP inhibitor: 11

Results for Cc1c(C(=O)N2CCCCC2)c(S(=O)(=O)N(C)Cc2ccccc2)c(C)n1C ?
UPR CHOP act: 0; TMEM16A act: inactive; XBP1 UPR activ: -2; TMEM16A inh: inactive; Lipid droplet: -2

Results for O=C(c1ccc(Br)o1)N1CCN(C23CC4CC(CC(C4)C2)C3)CC1 ?
UPR CHOP act: 0; TMEM16A act: inactive; XBP1 UPR activ: 0; TMEM16A inh: inactive; Lipid droplet: -6

What do the screens show for `CC(C)=C1C2CCC1C1C(=O)N(NC(=O)COc3ccc(C(C)(C)C)cc3)C(=O)C21` (centres undefined)?
UPR CHOP act: 2; TMEM16A act: inactive; XBP1 UPR activ: 0; TMEM16A inh: inactive; Lipid droplet: 3; CHOP inhibitor: 92*

How did CC1CCC(C(C)C)C(OCC(O)CNC(C)c2ccccc2)C1 (centres undefined) do in these assays?
UPR CHOP act: -1; TMEM16A act: inactive; XBP1 UPR activ: 4; TMEM16A inh: inactive; Lipid droplet: -15; CHOP inhibitor: 93*

What do the screens show for `CC(C)c1c(C(=O)N/N=C/c2ccc(C(F)(F)F)cc2)nnn1-c1nonc1N`?
UPR CHOP act: 2; TMEM16A act: inactive; XBP1 UPR activ: -1; TMEM16A inh: inactive; Lipid droplet: -2

How did O=[N+]([O-])c1ccccc1-c1cc(-c2cc(Cl)ccc2O)n[nH]1 do in these assays?
TMEM16A act: inactive; TMEM16A inh: inactive; Lipid droplet: -6; CHOP inhibitor: 77*

What do the screens show for `Cn1c(SCC(=O)Nc2ccc(NC(=O)c3ccccc3)cc2)nnc1-c1ccncc1`?
UPR CHOP act: 2; TMEM16A act: inactive; XBP1 UPR activ: -1; TMEM16A inh: inactive; Lipid droplet: -1

Results for CCC(C)c1ccccc1NC(=O)CN1CCN(C/C=C/c2ccccc2)CC1 (centres undefined) ?
UPR CHOP act: -2; TMEM16A act: inactive; XBP1 UPR activ: -1; TMEM16A inh: inactive; Lipid droplet: -16; CHOP inhibitor: 75*

How did O=C(Cc1cccs1)Nc1cccc(-c2nc3ccccc3o2)c1 do in these assays?
UPR CHOP act: 2; TMEM16A act: inactive; XBP1 UPR activ: 1; TMEM16A inh: inactive; CHOP inhibitor: 90*

Results for CC(C)C(C)(C#N)NC(=O)CSc1nnc(-c2ccncc2)n1Cc1ccccc1 (centres undefined) ?
UPR CHOP act: 0; TMEM16A act: inactive; XBP1 UPR activ: 0; TMEM16A inh: 25*; CHOP inhibitor: 10

How did CCN(CC)Cc1nc2c(c(=O)[nH]1)C1(CCCC1)Cc1ccccc1-2 do in these assays?
UPR CHOP act: -1; TMEM16A act: inactive; XBP1 UPR activ: -1; TMEM16A inh: inactive; CHOP inhibitor: 84*

Results for CC(=O)OC1C(N2CCCCC2)c2c(ccc(/C=C/C(=O)N3CCCCC3)c2O)OC1(C)C (centres undefined) ?
UPR CHOP act: 7; TMEM16A act: inactive; XBP1 UPR activ: 3; TMEM16A inh: inactive; Lipid droplet: -6; CHOP inhibitor: 77*

How did C/C(=C\c1ccccc1F)C(=O)c1c(C)cc(C)[nH]c1=O do in these assays?
UPR CHOP act: 1; TMEM16A act: inactive; XBP1 UPR activ: -1; TMEM16A inh: inactive; Lipid droplet: 0

Results for O=C(NCc1cccc(C(F)(F)F)c1)c1ccc2c(c1)OCCO2 ?
UPR CHOP act: 2; TMEM16A act: inactive; XBP1 UPR activ: 5; TMEM16A inh: inactive; Lipid droplet: 2

Results for CN(c1ccccc1)S(=O)(=O)c1cccc(C(=O)NNC(=O)c2ccccc2)c1 ?
UPR CHOP act: -1; TMEM16A act: inactive; XBP1 UPR activ: -1; TMEM16A inh: 25*; Lipid droplet: 6; CHOP inhibitor: 39

How did CC(C)COc1ccc(C(=O)Nc2ccc([N+](=O)[O-])cc2)cc1 do in these assays?
UPR CHOP act: 2; TMEM16A act: inactive; XBP1 UPR activ: 2; TMEM16A inh: inactive; Lipid droplet: -1; CHOP inhibitor: 61

How did O=C(c1cc(Cl)ccc1OCc1ccccc1)N1CCOCC1 do in these assays?
UPR CHOP act: 1; TMEM16A act: inactive; XBP1 UPR activ: 2; TMEM16A inh: inactive; Lipid droplet: 5

What do the screens show for `COc1cc(C(=O)OCC(=O)NCC2CCCCC2)ccc1OCC(C)C`?
UPR CHOP act: 1; TMEM16A act: inactive; XBP1 UPR activ: 3; TMEM16A inh: inactive

Results for COCCN(Cc1ccccc1)C(=O)c1cccc(S(=O)(=O)N(C)c2c(C)n(C)n(-c3ccccc3)c2=O)c1 ?
UPR CHOP act: -1; TMEM16A act: inactive; XBP1 UPR activ: 2; TMEM16A inh: inactive

What do the screens show for `COc1cccc2cc3c(=O)oc4ccccc4c3nc12`?
UPR CHOP act: 0; TMEM16A act: -12*; XBP1 UPR activ: 0; TMEM16A inh: inactive; CHOP inhibitor: 8
